Assay results as given in ChEMBL document CHEMBL3596093, “Synthesis and antimicrobial evaluation of 5-aryl-1,2,4-triazole-3-thione derivatives containing a rhodanine moiety” (2015).
In brackets after ≈: the same amount, converted by molar mass.

Columns and labels:
[1] = test system: Staphylococcus aureus; assay: Antibacterial activity against Staphylococcus aureus RN4220 after 24 hrs by two-fold serial dilution method; type: functional; details: RN4220, 24 h
Procedure, shortened: (§1)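 Broth microdilution MIC. Bacteria grown to mid-log phase in Mueller-Hinton broth, diluted 1000-fold, about 10^5 CFU/mL. Compounds from DMSO stocks, two-fold serial dilution from a final 64 µg/mL. Incubation at 37 °C for 24 h. Growth read as absorbance at 630 nm on a microplate reader. Run in triplicate.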

[2] = test system: Staphylococcus aureus; assay: Antibacterial activity against Staphylococcus aureus KCTC 209 after 24 hrs by two-fold serial dilution method; type: functional; details: KCTC 209, 24 h
Procedure, shortened: (§2)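 Strains grown to mid-log phase in Mueller-Hinton broth, then diluted 1000-fold in the same broth to about 10^5 CFU/mL. Compounds were made up as DMSO stocks and two-fold serially diluted from a final top concentration of 64 µg/mL. Incubation was 37 °C for 24 h. Growth was read as absorbance at 630 nm on a microplate reader. MIC assays were run in triplicate.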

[3] = test system: Staphylococcus aureus; assay: Antibacterial activity against Staphylococcus aureus KCTC 503 after 24 hrs by two-fold serial dilution method; type: functional; details: KCTC 503, 24 h; procedure, shortened: as §2
[4] = test system: Streptococcus mutans; assay: Antibacterial activity against Streptococcus mutans 3065 after 24 hrs by two-fold serial dilution method; type: functional; details: Streptococcus mutans, 3065, 24 h; procedure, shortened: as §2
[5] = test system: Escherichia coli; assay: Antibacterial activity against Escherichia coli KCTC 1924 after 24 hrs by two-fold serial dilution method; type: functional; details: KCTC 1924, 24 h; procedure, shortened: as §2
[6] = test system: Escherichia coli; assay: Antibacterial activity against Escherichia coli CCARM 1356 after 24 hrs by two-fold serial dilution method; type: functional; details: CCARM 1356, 24 h; procedure, shortened: as §2
[7] = test system: Pseudomonas aeruginosa; assay: Antibacterial activity against Pseudomonas aeruginosa 2742 after 24 hrs by two-fold serial dilution method; type: functional; details: Pseudomonas aeruginosa, 2742, 24 h; procedure, shortened: as §2
[8] = test system: Pseudomonas aeruginosa; assay: Antibacterial activity against Pseudomonas aeruginosa 2004 after 24 hrs by two-fold serial dilution method; type: functional; details: Pseudomonas aeruginosa, 2004, 24 h; procedure, shortened: as §2
[9] = test system: Salmonella typhimurium; assay: Antibacterial activity against Salmonella typhimurium 2421 after 24 hrs by two-fold serial dilution method; type: functional, Salmonella enterica subsp. enterica serovar Typhimurium; details: Salmonella enterica, 2421, 24 h; procedure, shortened: as §2
[10] = test system: Candida albicans; assay: Antifungal activity against Candida albicans 7535 after 24 hrs by two-fold serial dilution method; type: functional; details: Candida albicans, 7535, 24 h
[11] = test system: Staphylococcus aureus; assay: Bactericidal activity against Staphylococcus aureus RN4220 after 24 hrs by agar plate method; type: functional; details: RN4220, 24 h
Procedure, shortened: (§3)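 Samples of 5 µL from MIC wells with no visible growth were plated onto fresh Mueller-Hinton agar and incubated a further 24 h at 37 °C. MBC is the lowest concentration giving no visible colony growth on the agar. Assays were run in triplicate.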

[12] = test system: Staphylococcus aureus; assay: Bactericidal activity against Staphylococcus aureus KCTC 209 after 24 hrs by agar plate method; type: functional; details: KCTC 209, 24 h; procedure, shortened: as §3
[13] = test system: Staphylococcus aureus; assay: Bactericidal activity against Staphylococcus aureus KCTC 503 after 24 hrs by agar plate method; type: functional; details: KCTC 503, 24 h
Procedure, shortened: (§4)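 5 µL from each well without visible growth plated on fresh Mueller-Hinton agar, then 37 °C for a further 24 h. MBC is the lowest concentration giving no visible colonies. Run in triplicate.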

[14] = test system: Streptococcus mutans; assay: Bactericidal activity against Streptococcus mutans 3065 after 24 hrs by agar plate method; type: functional; details: Streptococcus mutans, 3065, 24 h; procedure, shortened: as §3
[15] = test system: Escherichia coli; assay: Bactericidal activity against Escherichia coli KCTC 1924 after 24 hrs by agar plate method; type: functional; details: KCTC 1924, 24 h; procedure, shortened: as §3
[16] = test system: Staphylococcus aureus; assay: Antibacterial activity against methicillin-resistant Staphylococcus aureus CCARM 3167 after 24 hrs by two-fold serial dilution method; type: functional; details: CCARM 3167, 24 h; procedure, shortened: as §1
[17] = test system: Staphylococcus aureus; assay: Antibacterial activity against methicillin-resistant Staphylococcus aureus CCARM 3506 after 24 hrs by two-fold serial dilution method; type: functional; details: CCARM 3506, 24 h; procedure, shortened: as §1
[18] = test system: Staphylococcus aureus; assay: Antibacterial activity against quinolone-resistant Staphylococcus aureus CCARM 3505 after 24 hrs by two-fold serial dilution method; type: functional; details: CCARM 3505, 24 h; procedure, shortened: as §1
[19] = test system: Staphylococcus aureus; assay: Antibacterial activity against quinolone-resistant Staphylococcus aureus CCARM 3519 after 24 hrs by two-fold serial dilution method; type: functional; details: CCARM 3519, 24 h; procedure, shortened: as §1
[20] = test system: Staphylococcus aureus; assay: Bactericidal activity against methicillin-resistant Staphylococcus aureus CCARM 3167 after 24 hrs by agar plate method; type: functional; details: CCARM 3167, 24 h; procedure, shortened: as §4
[21] = test system: Staphylococcus aureus; assay: Bactericidal activity against methicillin-resistant Staphylococcus aureus CCARM 3506 after 24 hrs by agar plate method; type: functional; details: CCARM 3506, 24 h; procedure, shortened: as §4
[22] = test system: Staphylococcus aureus; assay: Bactericidal activity against quinolone-resistant Staphylococcus aureus CCARM 3505 after 24 hrs by agar plate method; type: functional; details: CCARM 3505, 24 h; procedure, shortened: as §4
[23] = test system: Staphylococcus aureus; assay: Bactericidal activity against quinolone-resistant Staphylococcus aureus CCARM 3519 after 24 hrs by agar plate method; type: functional; details: CCARM 3519, 24 h; procedure, shortened: as §4
[24] = test system: Escherichia coli; assay: Ratio of MBC to MIC for Escherichia coli KCTC 1924; type: functional
Procedure, shortened: (§5)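 The ratio divides MBC by MIC for the same strain. MIC comes from two-fold broth microdilution in Mueller-Hinton broth (about 10^5 CFU/mL, 37 °C, 24 h, absorbance at 630 nm). MBC comes from subculturing 5 µL from clear wells onto Mueller-Hinton agar for another 24 h at 37 °C, taken as the lowest concentration with no colonies.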

[25] = test system: Staphylococcus aureus; assay: Ratio of MBC to MIC for Staphylococcus aureus KCTC 503; type: functional; procedure, shortened: as §5

SMILES	MIC [1]	MIC [2]	MIC [3]	MIC [4]	MIC [5]	MIC [6]	MIC [7]	MIC [8]	MIC [9]	MIC [10]	MBC [11]	MBC [13]	MBC [14]	MBC [15]	MIC [16]	MIC [17]	MIC [18]	MIC [19]	MBC [20]	MBC [23]	also measured
O=C1NC(=S)S/C1=C\c1ccc(/C=N/n2c(-c3ccccc3Br)n[nH]c2=S)cc1	16 µg/mL (≈ 31.8 µM)	64 µg/mL (≈ 127 µM)	16 µg/mL (≈ 31.8 µM)	16 µg/mL (≈ 31.8 µM)	16 µg/mL (≈ 31.8 µM)	> 128 µg/mL	> 128 µg/mL	> 128 µg/mL	> 128 µg/mL	> 64 µg/mL	128 µg/mL (≈ 255 µM)	> 128 µg/mL	> 128 µg/mL	> 128 µg/mL	16 µg/mL (≈ 31.8 µM)	16 µg/mL (≈ 31.8 µM)	16 µg/mL (≈ 31.8 µM)	16 µg/mL (≈ 31.8 µM)	> 128 µg/mL	> 128 µg/mL	MBC [12]: > 256 µg/mL; MBC [21]: > 128 µg/mL; MBC [22]: > 128 µg/mL
O=C1NC(=S)S/C1=C\c1ccc(/C=N/n2c(-c3ccccc3Cl)n[nH]c2=S)cc1	32 µg/mL (≈ 69.9 µM)	64 µg/mL (≈ 140 µM)	16 µg/mL (≈ 34.9 µM)	16 µg/mL (≈ 34.9 µM)	16 µg/mL (≈ 34.9 µM)	> 128 µg/mL	> 128 µg/mL	> 128 µg/mL	> 128 µg/mL	> 64 µg/mL	> 256 µg/mL	> 256 µg/mL	> 128 µg/mL	> 128 µg/mL	16 µg/mL (≈ 34.9 µM)	16 µg/mL (≈ 34.9 µM)	16 µg/mL (≈ 34.9 µM)	16 µg/mL (≈ 34.9 µM)	> 128 µg/mL	> 128 µg/mL	MBC [12]: > 256 µg/mL; MBC [21]: > 128 µg/mL; MBC [22]: > 128 µg/mL
O=C1NC(=S)S/C1=C\c1ccc(/C=N/n2c(-c3ccccc3)n[nH]c2=S)cc1	32 µg/mL (≈ 75.6 µM)	64 µg/mL (≈ 151 µM)	32 µg/mL (≈ 75.6 µM)	16 µg/mL (≈ 37.8 µM)	32 µg/mL (≈ 75.6 µM)	> 128 µg/mL	> 128 µg/mL	> 128 µg/mL	> 128 µg/mL	> 64 µg/mL	> 256 µg/mL	> 256 µg/mL	> 128 µg/mL	128 µg/mL (≈ 302 µM)	32 µg/mL (≈ 75.6 µM)	32 µg/mL (≈ 75.6 µM)	32 µg/mL (≈ 75.6 µM)	32 µg/mL (≈ 75.6 µM)	> 256 µg/mL	> 256 µg/mL	MBC [12]: > 256 µg/mL; Ratio [24]: <=4; MBC [21]: > 256 µg/mL; MBC [22]: > 256 µg/mL
O=C(O)CN1C(=O)/C(=C/c2ccc(/C=N/n3c(-c4ccccc4Br)n[nH]c3=S)cc2)SC1=S	64 µg/mL (≈ 114 µM)	> 64 µg/mL	> 64 µg/mL	> 64 µg/mL	64 µg/mL (≈ 114 µM)	> 128 µg/mL	> 128 µg/mL	> 128 µg/mL	> 128 µg/mL	> 64 µg/mL	> 256 µg/mL	–	–	256 µg/mL (≈ 457 µM)	64 µg/mL (≈ 114 µM)	> 64 µg/mL	> 64 µg/mL	64 µg/mL (≈ 114 µM)	256 µg/mL (≈ 457 µM)	> 256 µg/mL	Ratio [24]: <=4
O=C(O)[C@H](Cc1ccccc1)N1C(=O)/C(=C/c2ccc(/C=N/n3c(-c4ccc(F)cc4)n[nH]c3=S)cc2)SC1=S	16 µg/mL (≈ 27.1 µM)	> 64 µg/mL	32 µg/mL (≈ 54.3 µM)	64 µg/mL (≈ 109 µM)	> 128 µg/mL	> 128 µg/mL	> 128 µg/mL	> 128 µg/mL	> 128 µg/mL	> 64 µg/mL	128 µg/mL (≈ 217 µM)	128 µg/mL (≈ 217 µM)	256 µg/mL (≈ 434 µM)	–	16 µg/mL (≈ 27.1 µM)	64 µg/mL (≈ 109 µM)	16 µg/mL (≈ 27.1 µM)	16 µg/mL (≈ 27.1 µM)	128 µg/mL (≈ 217 µM)	128 µg/mL (≈ 217 µM)	Ratio [25]: <=4; MBC [21]: > 256 µg/mL; MBC [22]: 128 µg/mL (≈ 217 µM)
O=C(O)[C@H](Cc1ccccc1)N1C(=O)/C(=C/c2ccc(/C=N/n3c(-c4cccc(Br)c4)n[nH]c3=S)cc2)SC1=S	32 µg/mL (≈ 49.2 µM)	> 64 µg/mL	64 µg/mL (≈ 98.4 µM)	64 µg/mL (≈ 98.4 µM)	64 µg/mL (≈ 98.4 µM)	> 128 µg/mL	> 128 µg/mL	> 128 µg/mL	> 128 µg/mL	> 64 µg/mL	256 µg/mL (≈ 393 µM)	128 µg/mL (≈ 197 µM)	> 128 µg/mL	64 µg/mL (≈ 98.4 µM)	32 µg/mL (≈ 49.2 µM)	16 µg/mL (≈ 24.6 µM)	16 µg/mL (≈ 24.6 µM)	32 µg/mL (≈ 49.2 µM)	128 µg/mL (≈ 197 µM)	256 µg/mL (≈ 393 µM)	Ratio [25]: <=4; Ratio [24]: <=4; MBC [21]: 64 µg/mL (≈ 98.4 µM); MBC [22]: 128 µg/mL (≈ 197 µM)
